A selection: hits, their analogues and other compounds. The true share with any hit is near 5.9%.
T cruzi growth – T. cruzi proliferation inhibition; inhibition, % at 8.34 µM; 77,000 tested, 5.9% active; T. cruzi beta-gal in NIH3T3, GalScreen luminescence, 90 h; AID 624255;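 active means mean inhibition above about 93%, with at least 55% of replicates each passing it, limit read from the data, passing the limit was not always enough; inconclusive means only one of those two conditions holds; inactive means neither condition holds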
KDM4C inh – blocks human GASC-1 (KDM4C) demethylase activity; AID 720574; GST-KDM4C 2-372, H3K9me3 peptide, LANCE TR-FRET; 96,000 tested, 0.15% active; inhibition, % at 12.5 µM; Q9H3R0;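 active means mean replicate inhibition above about 25%, with at least 55% of replicates also reaching it, limit read from the data, passing the limit was not always enough; inconclusive means only one of those two conditions met; inactive means neither condition met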
Target sequence (Q9H3R0 2-372 limits assumed): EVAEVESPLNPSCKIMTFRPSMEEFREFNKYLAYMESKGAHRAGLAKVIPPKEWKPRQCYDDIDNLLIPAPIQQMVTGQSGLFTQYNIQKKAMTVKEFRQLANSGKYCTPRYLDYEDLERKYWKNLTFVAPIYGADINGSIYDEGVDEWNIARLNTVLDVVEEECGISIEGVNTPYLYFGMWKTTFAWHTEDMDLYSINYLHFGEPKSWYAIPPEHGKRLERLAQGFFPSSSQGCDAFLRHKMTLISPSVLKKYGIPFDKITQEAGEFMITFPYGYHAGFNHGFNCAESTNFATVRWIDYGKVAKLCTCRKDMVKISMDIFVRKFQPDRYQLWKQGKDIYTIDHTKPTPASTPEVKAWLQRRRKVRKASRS
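Material: N-terminal GST-fused human GASC-1 (KDM4C) fragment, residues 2-372. Input: 10 nM enzyme. Incubation: enzyme reaction 30 min, then detection 60 min, both room temperature. Doses: one test concentration per compound. Read-out basis: inhibition from TR-FRET ratio decrease. Detection: LANCE TR-FRET, excitation 340 nm, emissions 618 and 671 nm.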
Pf Dd2 inh – blocks growth of Plasmodium falciparum Dd2 parasites. P. falciparum Dd2 growth, SYBR Green, 72 h; stronger effect = lower value. activity change, % at 10 µM. 94,000 tested, 2.3% active; in the data active means activity change below about -80%; inconclusive means no clear call, values can overlap the other calls
IDH1 mut inh – IDH1 R132H (human) inhibition | O75874 | IDH1 R132H reductase, diaphorase/resazurin fluorescence, 60 min | inhibition, % at 10 µM | 70,000 tested, 0.18% active | AID 624101; in the data active means inhibition above about 34%; inconclusive means no clear call, values can overlap the other calls; inactive means below about 11%
A number is an active result.

`COc1ccc(S(=O)(=O)N(C)C[C@H]2OCCCC[C@H](C)Oc3ccc(NC(=O)NC4CCCCC4)cc3C(=O)N([C@@H](C)CO)C[C@H]2C)cc1` gave T cruzi growth inactive, KDM4C inh inactive, Pf Dd2 inh -81 and IDH1 mut inh inactive.
CC(C)NC(=O)N1[C@@H](CO)[C@@H](c2ccccc2)C12CN(Cc1ccc(Cl)cc1)C2 was read as KDM4C inh inactive and Pf Dd2 inh inactive.
COC(=O)C[C@H]1CC[C@H]2[C@H](COc3ccc(NC(=O)NC(C)C)cc3C(=O)N2C)O1 was read as T cruzi growth inactive, KDM4C inh inactive and Pf Dd2 inh inactive.
C[C@@H]1CN([C@@H](C)CO)C(=O)c2cc(NC(=O)C3CC3)ccc2O[C@@H]1CN(C)Cc1ccc(C(=O)Nc2ccccc2N)cc1 was read as T cruzi growth inactive, KDM4C inh inactive, Pf Dd2 inh inactive and IDH1 mut inh inactive.
`C[C@@H]1CCCCO[C@@H](CN(C)C(=O)Nc2cccc3ccccc23)[C@H](C)CN([C@H](C)CO)C(=O)c2cc(NC(=O)c3ccncc3)ccc2O1` gave T cruzi growth inactive, KDM4C inh inactive and Pf Dd2 inh -85.
Screening CC(C)(C)[S@@](=O)N1Cc2cc(C(=O)NCCc3ccncc3)nc(-c3cccc(-c4ccccc4)c3)c2[C@H]1CCO returned KDM4C inh inactive and Pf Dd2 inh -85.5.
`CC(C)C#Cc1ccc2c(c1)O[C@H](CN(C)C(=O)C1CCCCC1)[C@@H](C)CN([C@H](C)CO)S2(=O)=O` gave T cruzi growth inactive, KDM4C inh inactive and Pf Dd2 inh inactive.
Screening CN(C)Cc1cn(CC[C@@H]2CC[C@H](NS(=O)(=O)c3ccccc3)[C@H](CO)O2)nn1 returned KDM4C inh inactive and IDH1 mut inh inactive.
Cc1ccc(S(=O)(=O)Nc2ccc3c(c2)C(=O)N([C@@H](C)CO)C[C@@H](C)[C@@H](CN(C)S(=O)(=O)c2ccc(Cl)cc2)OCCCC[C@@H](C)O3)cc1 was read as T cruzi growth inactive, KDM4C inh inactive and Pf Dd2 inh inactive.
For CC(=O)N1CC2(C1)[C@@H](c1ccccc1)[C@H](CO)N2Cc1cccc(Cl)c1 the results were KDM4C inh inactive and Pf Dd2 inh inactive.
`CNC[C@@H]1Oc2cc(C#Cc3ccccc3)ccc2S(=O)(=O)N([C@@H](C)CO)C[C@H]1C` gave KDM4C inh inactive, Pf Dd2 inh inactive and IDH1 mut inh inactive.
Screening C[C@H](C(=O)N(C)C[C@@H]1OCc2ccccc2-c2ccccc2C(=O)N([C@@H](C)CO)C[C@@H]1C)c1ccccc1 returned T cruzi growth inactive, KDM4C inh inactive and Pf Dd2 inh inactive.
O=C(c1ccccc1F)N1CC[C@@H]2[C@H]1c1cc(-c3ccc(F)cc3)ccc1N[C@@H]2CO was read as T cruzi growth inactive, KDM4C inh inactive and Pf Dd2 inh inactive.
For C[C@@H]1CCCCO[C@H](CN(C)CC2CC2)[C@H](C)CN([C@H](C)CO)C(=O)c2cc(NC(=O)c3ccccc3)ccc2O1 the results were T cruzi growth inactive, KDM4C inh inactive and Pf Dd2 inh -81.1.
COc1ccc2c3c([nH]c2c1)[C@H](CO)N(Cc1cccc(F)c1)CC31CCN(C(C)=O)CC1 was read as KDM4C inh inactive and Pf Dd2 inh -82.8.
Screening C[C@@H]1CN([C@H](C)CO)C(=O)Cc2cc(NS(=O)(=O)c3ccc(Cl)cc3)ccc2O[C@H]1CN(C)Cc1ccc(C(=O)Nc2ccccc2N)cc1 returned KDM4C inh inactive and Pf Dd2 inh inactive.
Screening C[C@@H]1CN([C@H](C)CO)C(=O)c2cccc(NC(=O)c3nc4ccccc4s3)c2O[C@@H]1CN(C)C(=O)Nc1ccc(C(F)(F)F)cc1 returned T cruzi growth inactive, KDM4C inh inactive and Pf Dd2 inh inactive.
For CCCc1cn(CC[C@@H]2CC[C@@H](NS(=O)(=O)c3ccc(-c4ccccc4)cc3)[C@@H](CO)O2)nn1 the results were T cruzi growth inactive, KDM4C inh inactive, Pf Dd2 inh -91 and IDH1 mut inh inactive.
Screening OC[C@@H]1[C@@H](c2ccc(-c3cccc(F)c3)cc2)[C@H]2CN(Cc3cncnc3)CCCCN12 returned T cruzi growth inactive, KDM4C inh inactive and Pf Dd2 inh inactive.
Screening COc1ccc(CN(C)C[C@H]2Oc3c(NC(=O)Nc4c(C)noc4C)cccc3C(=O)N([C@@H](C)CO)C[C@H]2C)cc1 returned T cruzi growth inactive, KDM4C inh inactive, Pf Dd2 inh inactive and IDH1 mut inh inactive.
For N#Cc1ccc(-c2ccc3c(c2)[C@@H]2[C@@H](CCN2C(=O)C2CCC2)[C@@H](CO)N3)cc1 the results were KDM4C inh inactive and Pf Dd2 inh -84.
Screening O=C(c1cccc(F)c1)N1CC[C@@H]2[C@@H](CO)Nc3ccc(-c4ccccc4F)cc3[C@@H]21 returned T cruzi growth inactive, KDM4C inh inactive and Pf Dd2 inh inactive.
`O=C(Nc1ccc(Cl)cc1)N[C@@H]1CC[C@H](CCn2cc(-c3ccccc3F)nn2)O[C@H]1CO` gave T cruzi growth inactive, KDM4C inh inactive, Pf Dd2 inh inactive and IDH1 mut inh inactive.
For Cc1ccc(S(=O)(=O)N(C)C[C@H]2Oc3cc(C#Cc4ccncc4)ccc3S(=O)(=O)N([C@@H](C)CO)C[C@@H]2C)cc1 the results were T cruzi growth inactive, KDM4C inh inactive, Pf Dd2 inh -86 and IDH1 mut inh inactive.
Screening C[C@@H]1CN([C@@H](C)CO)C(=O)c2cc(NC(=O)Nc3ccc4c(c3)OCO4)ccc2O[C@@H](C)CCCCO[C@H]1CN(C)Cc1ccc2c(c1)OCO2 returned T cruzi growth inactive, KDM4C inh inactive and Pf Dd2 inh inactive.
OC[C@H]1[C@H](c2ccccc2)C2(CN(Cc3ccccc3F)C2)N1Cc1ccccc1F was read as KDM4C inh inactive and Pf Dd2 inh -93.5.
Cc1cc(NS(=O)(=O)c2ccc(Nc3nc(-c4ccc(O)cc4)cs3)cc2)no1 was read as IDH1 mut inh 60.
Screening COc1ccc2c3c([nH]c2c1)[C@H](CO)N(S(=O)(=O)c1ccc(C)cc1)CC31CN(Cc2ccccc2)C1 returned KDM4C inh inactive and Pf Dd2 inh -87.3.
COc1ccccc1NC(=O)N[C@@H]1CC[C@H](CCn2cc(C3(O)CCCC3)nn2)O[C@H]1CO was read as T cruzi growth inactive, KDM4C inh inactive, Pf Dd2 inh inactive and IDH1 mut inh inactive.
COc1ccccc1CNC(=O)C[C@H]1C[C@H]2c3cc(NC(=O)C4CCOCC4)ccc3O[C@H]2[C@@H](CO)O1 was read as T cruzi growth inactive, KDM4C inh inactive, Pf Dd2 inh inactive and IDH1 mut inh inactive.
`C/C=C/c1ccc2c(c1)O[C@@H](CN(C)C(=O)Cc1ccncc1)[C@H](C)CN([C@H](C)CO)S2(=O)=O` gave T cruzi growth inactive, KDM4C inh inactive, Pf Dd2 inh -84 and IDH1 mut inh inactive.

Source: PubChem BioAssay (Broad Institute)
